Laboratory results: ChEMBL document CHEMBL4138058, “Design and synthesis of novel selective estrogen receptor degradation inducers based on the diphenylheptane skeleton” (Medchemcomm, 2017)

Key:
Type in all cases: cell-based
[1] = target: T1, Aryl hydrocarbon receptor (Homo sapiens, UniProt P35869); experiment: Downregulation of AhR expression in human MCF7 cells at 10 uM after 6 hrs by Western blot method relative to lamin B; details: mcf7, 6 h
T1 sequence (P35869 whole entry): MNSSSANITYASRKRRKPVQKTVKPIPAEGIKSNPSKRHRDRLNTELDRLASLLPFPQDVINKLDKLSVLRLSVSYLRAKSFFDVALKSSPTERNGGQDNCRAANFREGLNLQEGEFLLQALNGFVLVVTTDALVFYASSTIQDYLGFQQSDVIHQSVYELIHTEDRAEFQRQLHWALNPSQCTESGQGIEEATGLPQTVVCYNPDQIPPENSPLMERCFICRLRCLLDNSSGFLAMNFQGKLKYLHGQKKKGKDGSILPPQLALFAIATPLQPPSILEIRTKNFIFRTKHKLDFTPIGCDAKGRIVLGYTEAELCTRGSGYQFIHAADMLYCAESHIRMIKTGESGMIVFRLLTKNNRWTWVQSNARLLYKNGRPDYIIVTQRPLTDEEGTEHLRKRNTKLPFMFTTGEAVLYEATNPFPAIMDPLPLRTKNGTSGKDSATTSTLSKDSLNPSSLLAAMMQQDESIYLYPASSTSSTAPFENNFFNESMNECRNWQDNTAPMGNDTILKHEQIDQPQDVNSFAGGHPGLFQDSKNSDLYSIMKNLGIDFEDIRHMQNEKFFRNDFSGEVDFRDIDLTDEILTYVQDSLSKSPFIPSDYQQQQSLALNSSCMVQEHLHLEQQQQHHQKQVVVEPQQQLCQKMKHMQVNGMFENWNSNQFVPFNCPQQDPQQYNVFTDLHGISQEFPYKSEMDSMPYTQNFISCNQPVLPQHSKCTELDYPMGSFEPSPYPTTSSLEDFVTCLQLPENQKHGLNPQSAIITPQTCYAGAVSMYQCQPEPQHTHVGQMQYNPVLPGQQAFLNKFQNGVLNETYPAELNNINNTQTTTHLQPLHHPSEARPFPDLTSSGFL
Outline: (§1)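 MCF-7 cells kept in DMEM with 10% FBS, kanamycin and 10 μg/mL insulin, then exposed to compounds for 6 h. Lysates made in SDS buffer (0.1 M Tris-HCl pH 8.0, 10% glycerol, 1% SDS), boiled, BCA-normalized and run on SDS-PAGE. Blots probed with anti-ERα, AR, AhR or VDR and β-actin or lamin B. Chemiluminescence quantified as target/loading-protein ratio; means ± S.E., n=3.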

[2] = target: T2, Estrogen receptor (Homo sapiens) (UniProt P03372); experiment: Downregulation of ERalpha expression in human MCF7 cells at 10 uM after 6 hrs by Western blot method relative to lamin B; outline: as §1
T2 sequence (whole entry): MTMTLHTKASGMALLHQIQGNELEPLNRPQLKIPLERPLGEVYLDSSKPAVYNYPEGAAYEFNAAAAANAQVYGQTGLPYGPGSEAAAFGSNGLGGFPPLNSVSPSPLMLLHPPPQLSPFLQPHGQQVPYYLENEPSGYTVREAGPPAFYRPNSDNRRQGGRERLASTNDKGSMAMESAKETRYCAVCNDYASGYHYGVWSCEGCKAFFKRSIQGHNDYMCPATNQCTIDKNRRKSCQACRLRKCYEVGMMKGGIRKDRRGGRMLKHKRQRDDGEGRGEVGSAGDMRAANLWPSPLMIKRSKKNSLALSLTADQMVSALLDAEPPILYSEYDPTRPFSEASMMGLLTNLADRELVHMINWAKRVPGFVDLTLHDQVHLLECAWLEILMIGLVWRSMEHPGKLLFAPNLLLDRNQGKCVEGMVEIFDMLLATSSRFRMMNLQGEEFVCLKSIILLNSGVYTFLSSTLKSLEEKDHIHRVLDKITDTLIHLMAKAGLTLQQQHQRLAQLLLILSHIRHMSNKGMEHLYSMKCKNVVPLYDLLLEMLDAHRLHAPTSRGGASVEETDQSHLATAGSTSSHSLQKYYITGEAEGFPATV

[3] = target: T1, Aryl hydrocarbon receptor; experiment: Downregulation of AhR expression in human MCF7 cells at 10 uM after 6 hrs in presence of proteasome inhibitor MG132 by Western blot method relative to lamin B; details: mcf7, 6 h; outline: as §1
[4] = target: T3, Vitamin D3 receptor (Homo sapiens) (UniProt P11473); experiment: Downregulation of VDR expression in human MCF7 cells at 10 uM after 6 hrs by Western blot method relative to lamin B; outline: as §1
T3 sequence (whole entry): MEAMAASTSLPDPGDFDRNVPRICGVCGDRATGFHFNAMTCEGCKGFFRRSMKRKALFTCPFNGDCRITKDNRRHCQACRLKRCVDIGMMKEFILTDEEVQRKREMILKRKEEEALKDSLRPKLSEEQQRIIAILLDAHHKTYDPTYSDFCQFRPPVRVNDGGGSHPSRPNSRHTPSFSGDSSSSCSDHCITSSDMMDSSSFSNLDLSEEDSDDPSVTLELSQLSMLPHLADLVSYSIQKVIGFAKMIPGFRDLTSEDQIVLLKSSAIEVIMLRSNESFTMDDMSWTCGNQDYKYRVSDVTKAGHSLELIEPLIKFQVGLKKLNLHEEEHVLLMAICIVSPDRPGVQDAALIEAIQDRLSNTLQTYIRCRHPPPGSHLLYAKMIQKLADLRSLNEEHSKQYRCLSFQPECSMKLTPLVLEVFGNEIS

[5] = target: T1, Aryl hydrocarbon receptor; experiment: Downregulation of AhR expression in human MCF7 cells at 3 uM after 6 hrs by Western blot method relative to lamin B; details: mcf7, 6 h; outline: as §1
[6] = target: T2, Estrogen receptor (Homo sapiens); experiment: Downregulation of ERalpha expression in human MCF7 cells at 1 uM after 6 hrs by Western blot method relative to lamin B; outline: as §1
[7] = target: T1, Aryl hydrocarbon receptor; experiment: Downregulation of AhR expression in human MCF7 cells at 3 uM after 6 hrs in presence of proteasome inhibitor MG132 by Western blot method relative to lamin B; details: mcf7, 6 h; outline: as §1
[8] = target: T3, Vitamin D3 receptor (Homo sapiens); experiment: Downregulation of VDR expression in human MCF7 cells at 3 uM after 6 hrs by Western blot method relative to lamin B; outline: as §1
[9] = target: T2, Estrogen receptor (Homo sapiens); experiment: Downregulation of ERalpha expression in human MCF7 cells after 6 hrs by Western blot method; outline: as §1
[10] = target: T3, Vitamin D3 receptor (Homo sapiens); experiment: Downregulation of VDR expression in human MCF7 cells at 10 uM after 6 hrs in presence of proteasome inhibitor MG132 by Western blot method relative to lamin B; outline: as §1
[11] = target: T1, Aryl hydrocarbon receptor; experiment: Downregulation of AhR expression in human MCF7 cells at 1 uM after 6 hrs by Western blot method relative to lamin B; details: mcf7, 6 h; outline: as §1

CCCCCCCCCCNCCOc1ccc(C(CCC)(CCC)c2ccc(O)c(C)c2)cc1C
Activity [1]: 81% | Activity [2]: 32 to 44% | Activity [3]: 107% | Activity [4]: 80% | Activity [5]: 80% | Activity [6]: 58 to 76% | Activity [7]: 99% | Activity [8]: 99% | Activity [9]: Dose-dependent effect | Activity [10]: 86% | Activity [11]: 87%
